Compound activity (PubChem BioAssay)
An excerpt weighted towards active compounds, which were near 3.2% of everything screened.
MEKK3 PB1 HTS – MEKK3-MEK5 PB1 interaction, increase or decrease | Q99759 | bead-based flow cytometry, Alexa488-MEK5 binding to MEKK3; actives lie on both sides; 0 = blocked by unlabeled MEK5, 100 = vehicle | binding response (% of control), % at 10 µM | 1.4% of 290,000 active | AID 1529;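 active means binding response more than 3 SD above or below the average of its plate-row segment, actives on both sides; inconclusive means wells at one plate position flagged as instrument error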;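 further: Alexa488 bead fluorescence after subtracting the streptavidin-only scavenger bead signal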
MEKK2mut PB1 HTS – signal of MEK5 binding to mutant human MEKK2 PB1 domain; percent response, % at 10 µM; 0.35% of 290,000 active; bead flow cytometry, Alexa488-MEK5 binding to MEKK2 mutant; in the data active means percent response above about 24%, passing the limit was not always enough
DSG3 Ab inh – human desmoglein-3 autoantibody binding inhibition | P32926 | binding (percent of control), % at 10 µM | DSG3-coupled beads, scFv-anti-DSG3-GFP binding, flow cytometry; stronger effect = lower value | 0.48% of 310,000 active;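 active means binding more than 3 SD below its plate's average and above zero; inconclusive means below that plate limit but binding exactly zero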;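 further: hits lower antibody fragment binding to DSG3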
UBC13 polyUb – human UBC13 polyubiquitination inhibition. P61088. UBC13 polyubiquitin chain formation, TR-FRET. inhibition, % at 20 µM. 0.47% of 330,000 active. AID 485273; in the data active means inhibition above about 45%, passing the limit was not always enough; inconclusive means no clear call, values can overlap the other calls
MEKK2 WT-MEK5 – raises or lowers MEK5 binding to wildtype human MEKK2 PB1 domain. Q9Y2U5. bead flow cytometry, Alexa488-MEK5 binding to MEKK2 WT; actives lie on both sides. binding response (% of control), % at 10 µM. 1.1% of 290,000 active; in the data active means binding response below about 67% or above about 130%; inconclusive means no clear call, values can overlap the other calls; inactive means in between
Apaf1 inhib – blocks human Apaf-1 apoptosome activity | inhibition, % at 20 µM | AID 489030 | reconstituted apoptosome caspase-3 activity, DEVD-Rh110 fluorescence | 0.71% of 330,000 active | O14727; active means inhibition of at least 40% at 20 µM;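 further: plate controls were DMSO wells for no effect and DEVD-CHO caspase inhibitor wells for full effect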
Target sequence (O14727 whole entry, looked up): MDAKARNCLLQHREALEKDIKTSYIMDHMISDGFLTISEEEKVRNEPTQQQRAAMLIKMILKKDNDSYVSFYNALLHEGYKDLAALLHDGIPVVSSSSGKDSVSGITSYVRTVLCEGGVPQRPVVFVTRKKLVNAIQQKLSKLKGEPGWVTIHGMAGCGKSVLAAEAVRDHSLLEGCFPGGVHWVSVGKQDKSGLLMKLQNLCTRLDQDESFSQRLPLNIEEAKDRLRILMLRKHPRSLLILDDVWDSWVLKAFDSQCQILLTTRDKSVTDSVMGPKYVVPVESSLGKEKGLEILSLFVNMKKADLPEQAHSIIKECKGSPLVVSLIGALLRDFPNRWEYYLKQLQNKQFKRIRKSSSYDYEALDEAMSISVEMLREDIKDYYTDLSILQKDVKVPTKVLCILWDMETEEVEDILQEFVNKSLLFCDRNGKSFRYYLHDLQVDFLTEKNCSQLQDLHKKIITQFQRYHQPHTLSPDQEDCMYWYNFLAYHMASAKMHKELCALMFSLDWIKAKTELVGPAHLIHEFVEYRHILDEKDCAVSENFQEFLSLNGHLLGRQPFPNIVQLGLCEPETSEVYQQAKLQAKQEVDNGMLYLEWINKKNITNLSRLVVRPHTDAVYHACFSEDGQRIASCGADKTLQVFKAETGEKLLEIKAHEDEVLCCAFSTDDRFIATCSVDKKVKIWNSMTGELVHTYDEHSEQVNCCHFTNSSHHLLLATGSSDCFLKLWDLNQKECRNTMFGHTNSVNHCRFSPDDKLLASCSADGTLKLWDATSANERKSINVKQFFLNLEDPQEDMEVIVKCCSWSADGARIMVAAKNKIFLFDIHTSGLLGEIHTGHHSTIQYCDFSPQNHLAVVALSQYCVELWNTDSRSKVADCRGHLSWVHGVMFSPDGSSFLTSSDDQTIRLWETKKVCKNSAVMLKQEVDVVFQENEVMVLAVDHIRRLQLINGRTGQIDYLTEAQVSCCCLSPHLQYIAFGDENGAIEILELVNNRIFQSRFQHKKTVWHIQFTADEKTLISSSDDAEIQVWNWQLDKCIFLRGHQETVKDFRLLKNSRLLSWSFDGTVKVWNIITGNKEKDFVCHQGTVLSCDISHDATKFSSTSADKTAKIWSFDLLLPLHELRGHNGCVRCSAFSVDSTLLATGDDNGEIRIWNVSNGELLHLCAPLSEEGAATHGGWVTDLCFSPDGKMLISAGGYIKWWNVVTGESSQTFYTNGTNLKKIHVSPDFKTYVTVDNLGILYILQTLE
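Material: cell-free apoptosome with Apaf-1, procaspase-3 and caspase-9; Buffer or medium: Hepes pH 7.5 with detergent and BSA; Reagent: cytochrome c trigger plus (Z-DEVD)2-Rh110 caspase-3 substrate; Times: compound with Apaf-1, dATP, procaspase-3 30 min, then 50 min reaction, room temperature; Technique: Rh110 fluorescence intensity.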
The depositor's hits bear a star; ? = inconclusive; . = no result shown; [ ] = another dose, or the depositor's remark.

SMILES | MEKK3 PB1 HTS | MEKK2mut PB1 HTS | DSG3 Ab inh | UBC13 polyUb | MEKK2 WT-MEK5 | Apaf1 inhib
COc1ccc(NC(=O)COC(=O)CCc2ccccc2)c(OC)c1 | 103.0 | 5.0 | 48.3* | -3.6 | 108.0 | -0.4
C=Cn1cc[n+](CC(=O)c2ccc(Cl)c(Cl)c2)c1 | 95.0 | 3.0 | 111.8 | 12.6 | 99.0 | 3.8
Cc1cc(N2CCOCC2)nc2ccc(NC(=S)N3CCN(c4ccccc4)CC3)cc12 | 98.0 | -2.0 | 1.0* | -16.6 | 92.0 | 21.4
Cc1cccc(C2c3[nH]c4ccccc4c3CCN2C(=O)c2noc3c2CCCC3)n1 (stereo not drawn) | 99.0 | -5.0 | 100.5 | -2.3 | 95.0 | 12.7
Cc1ccc(NC(=O)CCCN2C(=O)/C(=C/C=C/c3ccccc3)SC2=S)cc1 | 85.0 | -3.0 | 85.0* | -20.6 | 57.0 | 19.2
COc1ccc(CC(=O)NNC(=O)c2cnccn2)cc1 | 110.0 | 0.0 | 99.8 | 4.3 | 105.0 | -7.4
O=C(Nc1ccc(OC(F)F)c(Cl)c1)C(c1ccccc1)c1ccccc1 | 147.0* | 4.0 | 105.3 | -2.5 | 134.0 | 33.6
CC(=O)c1ccc(NC(=O)CSc2ccsc2[N+](=O)[O-])cc1 | 108.0 | -1.0 | 69.3* | . | 99.0 | .
O=c1c(=NNc2ccccc2Cl)c(=O)c2ccccc12 | 77.0*[inhibitor] | -12.0 | 122.6 | . | 88.0 | .
COc1ccc(N=CC2=C(Nc3ccc(OC)cc3)c3c(C)nn(-c4ccccn4)c3CC2)cc1 | 96.0 | -2.0 | . | -44.3 | 114.0 | 92.6*
CCOC(=O)CSc1nc(-c2ccccc2)nc2ccc(C)cc12 | 94.0 | -4.0 | 76.5* | 12.8 | 98.0 | -2.7
COc1ccc(C(=O)N[C@H](C(=O)NCCCn2nc(C)cc2C)C(C)C)cc1 | . | . | 102.9 | 11.5 | . | -7.3
CCOc1ccc(C(C(=O)NCC2CCCO2)N(C(=O)c2snc(C(N)=O)c2N)c2cccc(F)c2)cc1 (stereo not drawn) | 99.0 | 1.0 | 108.0 | 35.6 | 97.0 | 14.8
N#CCCN(C(=O)COC(=O)CNC(=O)C12CC3CC(CC(C3)C1)C2)c1ccccc1 | . | . | 102.8 | -0.6 | . | 37.4
CCOc1ccc(OCc2ccc(C(=O)Nc3ccc(Cl)cn3)o2)cc1 | 101.0 | 0.0 | 124.0 | 5.0 | 101.0 | 5.2
Clc1ccc(-c2ccc(C=Nc3ccc(N4CCOCC4)cc3)o2)c(Cl)c1 | 102.0 | -1.0 | 26.7* | -3.1 | 97.0 | 25.4
CCOc1ccc(N(CC(=O)NC2CCCCC2)C(=O)Cn2nnc(-c3ccc(C)o3)n2)cc1 | 99.0 | 1.0 | . | 2.3 | 98.0 | 13.0
O=C(Cc1cccc2ccccc12)Nc1ccc(OC(F)F)c(Cl)c1 | 109.0 | 2.0 | 100.0 | 11.7 | 134.0 | 7.6
O=c1oc(-c2cccnc2)nc2ccccc12 | 95.0 | -3.0 | 77.3* | -10.9 | 96.0 | -6.8
O=C(COc1ccc(C(=S)N2CCOCC2)cc1Cl)Nc1ccccc1Cl | 100.0 | -2.0 | 83.0* | 6.7 | 99.0 | -4.4
CCn1c(N2CCN(CC(=O)c3ccc(OC)cc3)CC2)nc2ccccc21 | 2.0*[inhibitor] | -18.0 | . | . | 2.0*[inhibitor] | .
O=C(CCCN1C(=O)c2cccc3cccc(c23)C1=O)N1CCN(c2ccccn2)CC1 | 129.0* | 0.0 | 111.6 | -3.2 | 109.0 | 5.8
CCCCCCNC(=O)c1cc(S(=O)(=O)N2CCc3ccccc32)ccc1F | 104.0 | 5.0 | 86.9* | 3.1 | 104.0 | 4.6
COc1cc(/C=C2/CC/C(=C/c3ccc(O)c(OC)c3)C2=O)ccc1O | 101.0 | 5.0 | 85.9 | -57.7 | 89.0 | -2.8
O=C(C1=C[C@H](c2coc3ccccc3c2=O)C[C@H](OCc2ccc(CO)cc2)O1)N1CCN(Cc2ccc3c(c2)OCO3)CC1 | 104.0 | 11.0 | 95.5 | 12.2 | 110.0 | 21.4
SMILES | MEKK3 PB1 HTS | MEKK2mut PB1 HTS | DSG3 Ab inh | UBC13 polyUb | MEKK2 WT-MEK5 | Apaf1 inhib
C#CCOCCOCCOCCNc1nc(N2CCN(C(=O)[C@H](CCC(=O)O)n3cc([C@@H](N)CCCCN)nn3)CC2)nc(N2CCN(C(=O)[C@H](CCC(=O)O)n3cc([C@@H](N)CCCCN)nn3)CC2)n1 | . | . | 96.9 | 17.7 | . | 2.3
CN1CCN(c2ccc(NC(=O)c3ccc(Oc4ccccc4)cc3)cc2)CC1 | 100.0 | 27.0* | 117.5 | 21.4 | 124.0 | 17.4
c1cnc2nc3c4ccccc4c4ccccc4c3nc2c1 | . | . | 78.5* | . | . | .
CC(C)(C)c1ccc(OCCC(=O)OCC(=O)Nc2ccc(N3CCOCC3)cc2)cc1 | . | . | 100.9 | -4.0 | . | 29.1
COc1cc(OC)cc(C(=O)Nc2cc(-c3cn4cccnc4n3)ccc2C)c1 | 103.0 | 1.0 | -10.7* | 26.5 | 103.0 | -9.4
Cc1cc(C)c2nc(-c3ccncc3)cc(C(=O)N3CCN(Cc4ccccc4Cl)CC3)c2c1 | 103.0 | 9.0 | 101.1 | 3.3 | 99.0 | 32.8
O=C(CN1CCN(c2ccccc2O)CC1)Nc1ccc([N+](=O)[O-])cc1Br | 99.0 | 4.0 | 94.5* | 3.3 | 104.0 | -0.2
O=C(N/N=C/c1ccc([N+](=O)[O-])cc1)c1[nH]ncc1Br | 105.0 | -6.0 | 59.4* | -6.3 | 99.0 | 10.7
CCn1c(CC(=O)Nc2ccc(F)cc2)nnc1SCC(=O)NC1=NCCS1 | 101.0 | 1.0 | -62.5* | 3.5 | 104.0 | -7.5
COc1ccc(C(CNC(=O)c2ccc(S(=O)(=O)Nc3ccc(F)cc3)cc2)N(C)C)cc1 (stereo not drawn) | 108.0 | 31.0* | 101.3 | 11.0 | 119.0 | 1.2
CCCCOCCCNC(=O)c1ccc2c(c1)OCO2 | 105.0 | 4.0 | 122.2 | -2.3 | 110.0 | -33.1
CCCOc1ccc(NC(=O)CC2Nc3ccccc3NC2=O)cc1 (stereo not drawn) | 104.0 | -10.0 | 102.5 | -15.1 | 93.0 | -2.2
COC(=O)c1cccc(-c2ccc(C(c3c(C)[nH][nH]c3=O)c3c(C)[nH][nH]c3=O)o2)c1 | 89.0 | -2.0 | 102.1 | -53.0 | 90.0 | 80.6*
Cn1c(=O)n(C)c2cc(NC(=O)Cc3ccccc3[N+](=O)[O-])ccc21 | 110.0 | 16.0 | 103.0 | -3.4 | 114.0 | -12.6
Cc1ccc2ncc(S(=O)(=O)c3ccccc3)c(N3CCCCC3C)c2c1 (stereo not drawn) | 95.0 | -2.0 | 98.7 | 18.3 | 94.0 | 35.6
O=C(CCNC(=O)N1CCn2c1nc1ccccc12)NCc1ccccc1 | 102.0 | 7.0 | 104.2 | 11.6 | 102.0 | -16.8
CCN1C(=O)[C@H]2[C@H]3CN=C(SCc4ccc(Cl)cc4)N3[C@@](C)(C(=O)OC)[C@H]2C1=O | . | . | 108.5 | . | . | 5.6
N#Cc1c2c(c(-n3cnc4ccccc43)n3c1nc1ccccc13)CCC2 | 73.0 | -13.0 | 94.9 | -0.1 | 85.0 | 44.9*
COc1cccc(CN2CC(C(=O)NCCCn3cccn3)CCC2=O)c1 (stereo not drawn) | 97.0 | 4.0 | 113.2 | 2.2 | 99.0 | 5.3
COc1cc([N+](=O)[O-])ccc1NC(=O)CN1CCc2cc(OC)c(OC)cc2C1 | 97.0 | -1.0 | 95.1 | -2.8 | 101.0 | 44.1*
O=C(CCC(=O)N1CCN(c2ccccc2F)CC1)N1CCN(c2ccccc2)CC1 | 99.0 | 3.0 | 77.0* | 11.3 | 102.0 | -17.3
